In ChEMBL document CHEMBL1124136, “The acylating potential of gamma-lactam antibacterials: base hydrolysis of bicyclic pyrazolidinones” (J Med Chem, 1988) one finds MIC and k data, which are given here for 16 molecules.

For one series, the system named is Streptococcus pyogenes. The experiment in a line: Minimum inhibitory concentration (MIC), tested against Streptococcus pyogenes C203. It is filed as functional.
For a further series, the system named is Providencia rettgeri. The experiment in a line: Minimum inhibitory concentration (MIC), tested against Providencia rettgeri C24. It counts as functional.
Another series deals with Klebsiella pneumoniae. As to the kind of experiment: Minimum inhibitory concentration (MIC), tested against Klebsiella pneumoniae X68. It is filed as functional.
Series [1] in a line: Rate constant for hydrolysis at pH 9. It is filed as ADME. The conditions noted are these: buffer. The essentials: (§1)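 Constant-pH hydrolysis (pH 9 or 11) was run on a pH-stat with NaOH addition, and loss of lactam (3.6×10^-4 to 1×10^-3 M) was followed by HPLC. Ionic strength was 0.5 with KCl. A pseudo-first-order rate constant was obtained from the disappearance time course.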

Series [2] is described as follows: Rate constant for hydrolysis at pH 10. It counts as ADME. The conditions noted are these: buffer. The essentials:
(§2)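 Pseudo-first-order loss of parent lactam followed by HPLC at 35 °C. Lactam was 3.6×10^-4 to 1×10^-3 M in aqueous KCl at ionic strength 0.5, with pH held by NaOH on a pH-stat. Values were measured at pH 10 directly, or at pH 9 (×10) or pH 11 (÷10), taking k_obsd as proportional to [OH−].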

Series [3] is described as follows: Rate constant for hydrolysis at pH 11. It is filed as ADME. The conditions noted are these: buffer. The gist of the method:
as §1

Series [4] can be described thus: Pseudo-first-order Rate constant for hydrolysis at pH 10. The conditions noted are these: buffer. It counts as ADME. The essentials:
as §2

≈ marks a conversion by molar mass, not a printed value.

Regarding `CO/N=C(\C(=O)NC1CN2CC(S(C)(=O)=O)=C(C(=O)O)N2C1=O)c1csc(N)n1` (stereo unspecified), the MIC in the series on Streptococcus pyogenes came to 0.25 µg/mL (≈ 0.562 µM); with Providencia rettgeri it was 0.06 µg/mL (≈ 0.135 µM); against Klebsiella pneumoniae, 0.25 µg/mL (≈ 0.562 µM). The molecule also came in with a k in series [1] of 14.8 h⁻¹.

`CO/N=C(\C(=O)NC1CN2CC(C(=O)OC)=C(C(=O)O)N2C1=O)c1csc(N)n1` (stereo unspecified): the MIC was 4 µg/mL (≈ 9.43 µM) in the series with Streptococcus pyogenes, 1 µg/mL (≈ 2.36 µM) against Providencia rettgeri and 8 µg/mL (≈ 18.9 µM) in the series with Klebsiella pneumoniae. This molecule also yielded a k in series [1] of 4.74 h⁻¹.

The molecule `CO/N=C(\C(=O)NC1CN2N(C1=O)C(C(=O)O)=C(C(=O)OC)C2(C)C)c1csc(N)n1` (stereo unspecified) displayed a k in series [2] of 0.769 h⁻¹. Besides, the values for the MIC in the series on Streptococcus pyogenes, with Providencia rettgeri and against Klebsiella pneumoniae were 64 µg/mL (≈ 141 µM), more than 128 µg/mL and more than 128 µg/mL, respectively.

In the case of `CO/N=C(\C(=O)NC1CN2CC(C(=O)O)=C(C(=O)O)N2C1=O)c1csc(N)n1` (stereo unspecified), in series [2], the k turned out to be 0.324 h⁻¹. The MIC was determined as 8 µg/mL (≈ 19.5 µM) in the series with Streptococcus pyogenes, 8 µg/mL (≈ 19.5 µM) against Providencia rettgeri and 64 µg/mL (≈ 156 µM) against Klebsiella pneumoniae.

For `CO/N=C(\C(=O)NC1CN2CC(c3ccccc3)=C(C(=O)O)N2C1=O)c1csc(N)n1` (stereo unspecified), in series [2], the k is 0.146 h⁻¹. The MIC in the series on Streptococcus pyogenes, against Providencia rettgeri and in the series with Klebsiella pneumoniae was more than 128 µg/mL each time.

For `CO/N=C(\C(=O)NC1CN2N(C1=O)C(C(=O)O)=C(C(=O)O)C2(C)C)c1csc(N)n1` (stereo unspecified), the MIC against Streptococcus pyogenes, against Providencia rettgeri and against Klebsiella pneumoniae was more than 128 µg/mL throughout. Besides, in series [3], the k is 0.0111 h⁻¹.

As for `CO/N=C(\C(=O)NC1CN2CC(C(=O)Nc3ccccc3)=C(C(=O)O)N2C1=O)c1csc(N)n1` (stereo unspecified), the MIC in the series on Streptococcus pyogenes was found to be 1 µg/mL (≈ 2.06 µM); in the series on Providencia rettgeri it was 8 µg/mL (≈ 16.5 µM); in the series with Klebsiella pneumoniae it was 32 µg/mL (≈ 65.9 µM). This molecule showed a k in series [1] of 2.33 h⁻¹.

In series [2], `CO/N=C(\C(=O)NC1CN2CC(c3cccs3)=C(C(=O)O)N2C1=O)c1csc(N)n1` (stereo unspecified) displayed a k of 0.19 h⁻¹. In addition, the MIC against Streptococcus pyogenes, against Providencia rettgeri and in the series on Klebsiella pneumoniae was more than 128 µg/mL throughout.

Regarding `CO/N=C(\C(=O)NC1CN2CC(C#N)=C(C(=O)O)N2C1=O)c1csc(N)n1` (stereo unspecified), the MIC against Streptococcus pyogenes came to 0.5 µg/mL (≈ 1.28 µM); with Providencia rettgeri, 0.25 µg/mL (≈ 0.639 µM); against Klebsiella pneumoniae, 0.5 µg/mL (≈ 1.28 µM). The k in series [1] was 17.3 h⁻¹.

As to `CO/N=C(\C(=O)NC1CN2CC(C(C)=O)=C(C(=O)O)N2C1=O)c1csc(N)n1` (stereo unspecified), the MIC against Streptococcus pyogenes was determined as 0.5 µg/mL (≈ 1.22 µM); in the series with Providencia rettgeri it was 0.25 µg/mL (≈ 0.612 µM); in the series on Klebsiella pneumoniae, 2 µg/mL (≈ 4.9 µM). Further, the k in series [1] is 7.24 h⁻¹.

In series [4], `C[C@H]1[C@H](NC(=O)/C(=N\OC(C)(C)C(=O)O)c2csc(N)n2)C(=O)N1S(=O)(=O)O` [AZTREONAM] gave a k of 0.4 h⁻¹.

In turn, `N[C@@H](C(=O)N[C@@H]1C(=O)N2C(C(=O)O)=C(Cl)CS[C@H]12)c1ccccc1.O` [CEFACLOR] had a k in series [4] of 0.944 h⁻¹.

Regarding `CC(C)(O/N=C(\C(=O)N[C@@H]1C(=O)N2C(C(=O)[O-])=C(C[n+]3ccccc3)CS[C@H]12)c1csc(N)n1)C(=O)O` [CEFTAZIDIME], the k in series [4] stood at 1.3 h⁻¹.

Turning to `CC1=C(C(=O)O)N2C(=O)[C@@H](NC(=O)[C@H](N)c3ccccc3)[C@H]2SC1` [CEPHALEXIN ANHYDROUS], the k in series [4] worked out at 0.0685 h⁻¹.

The molecule `CC(=O)OCC1=C(C(=O)O)N2C(=O)[C@@H](NC(=O)Cc3cccs3)[C@H]2SC1` [CEPHALOTHIN] showed a k in series [4] of 0.317 h⁻¹.

Take `CC1(C)S[C@@H]2[C@H](NC(=O)COc3ccccc3)C(=O)N2[C@H]1C(=O)O` [PENICILLIN V]: in series [4], the k amounted to 0.248 h⁻¹.
